Bioassay records as filed in PubChem BioAssay.
Hits are enriched below; roughly 1.7% of the tested compounds scored in any of these assays.
TPT1 inhibitor = blocks Candida albicans tRNA 2'-phosphotransferase. recombinant caTPT1, FP RNA substrate dephosphorylation. inhibition, % at 5 µM. 0.81% of 300,000 active;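 active means inhibition above the mean of all tested compounds plus 3 SD, set per screening campaign, cut at about 24% in these data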;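 further: plate controls were DMSO alone for no effect and ferristatin control at 100 nM for full effect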
NR1D1 modulator = modulates human Rev-erb alpha binding to DNA | 0.79% of 370,000 active | activity, % at 10 µM | AID 1259318 | P20393 | Rev-erbα–FITC-DNA binding, fluorescence polarization, 90 min;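 active means activity above about 14%, limit read from the data; passing the limit was not always enough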;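 further: 0% = DMSO wells with 35 nM protein and 100% = DMSO wells with 750 nM protein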
Target sequence (P20393 whole entry, looked up): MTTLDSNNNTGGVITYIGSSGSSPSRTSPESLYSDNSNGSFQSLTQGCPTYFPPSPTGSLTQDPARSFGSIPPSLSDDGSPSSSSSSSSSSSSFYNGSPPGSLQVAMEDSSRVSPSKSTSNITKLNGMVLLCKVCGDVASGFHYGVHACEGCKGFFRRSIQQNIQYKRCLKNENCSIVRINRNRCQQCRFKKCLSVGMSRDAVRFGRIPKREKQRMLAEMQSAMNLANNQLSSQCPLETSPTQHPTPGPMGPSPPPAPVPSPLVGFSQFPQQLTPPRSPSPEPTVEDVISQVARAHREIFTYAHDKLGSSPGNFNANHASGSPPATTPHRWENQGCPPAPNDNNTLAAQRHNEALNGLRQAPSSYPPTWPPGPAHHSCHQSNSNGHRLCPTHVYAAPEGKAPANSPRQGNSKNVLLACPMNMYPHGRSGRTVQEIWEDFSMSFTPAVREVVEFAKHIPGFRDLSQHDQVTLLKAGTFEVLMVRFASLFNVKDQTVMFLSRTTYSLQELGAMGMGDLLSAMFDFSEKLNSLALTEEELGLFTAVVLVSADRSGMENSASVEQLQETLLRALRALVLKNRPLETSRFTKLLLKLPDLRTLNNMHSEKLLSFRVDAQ
HNF4A DNA FP = change in binding of human HNF4 alpha to DNA; HNF4a-FITC DNA binding, fluorescence polarization, 1 h; activity change, % at 10 µM; 0.3% of 360,000 active; in the data active means activity change above about 30%, passing the limit was not always enough
CSN deneddyl inh = inhibitors of human CSN-mediated cullin deneddylation; Q92905; Purified CSN, SCF-Nedd8-OG deneddylation, fluorescence polarization; inhibition, % at 12.5 µM; 0.38% of 360,000 active; AID 651999;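 active means pattern-corrected inhibition above about 35%, with an unprinted fluorescence ratio check between 0.5 and 1.5, limit read from the data, passing the limit was not always enough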;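 further: 0% = enzyme with substrate and 100% = substrate without enzyme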
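Assay system: purified human Csn5 enzyme expressed in HEK293T cells; Input: 0.24 nM Csn5 enzyme, final concentration; Reagent: 10 nM SCFSkp2-Nedd8OG; Compound dosing: 12.5 µM single point; Times: reaction 90 min, room temperature; Technique: fluorescence polarization readout.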
Rev-erbA confirm = Rev-erb alpha (human) modulation, hit confirmation. activation, % at 25 µM. 61% of 3,000 active. Rev-erb alpha FITC-DNA binding, fluorescence polarization, 90 min. shares compounds with NR1D1 modulator. AID 1259319;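 active means activation at or above a set limit, or at least 3 SD above the negative control mean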;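 further: 0% = 35 nM protein with DMSO and 100% = 750 nM protein high control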
RORg counter = counter-screen for Rev-erb alpha modulators: RORgamma DNA binding; shares compounds with NR1D1 modulator; purified RORgamma protein-FITC-DNA binding, fluorescence polarization; IC50, µM; 8% of 910 active;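 active means Compounds whose fitted half-maximal concentration for disrupting protein-DNA binding is below 10 micromolar; the record names Rev-erb in its text, so the target is in doubt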
Numbers without * were called inactive; i = inactive; . = not tested or not shown.

SMILES	TPT1 inhibitor	NR1D1 modulator	HNF4A DNA FP	CSN deneddyl inh	Rev-erbA confirm	RORg counter
COc1ccc(-c2nc(-c3cccs3)c(-c3cccs3)[nH]2)cc1OC	2	44*	6	1	64*	>40
Cc1cnc(NC(=O)c2cc3c(C)nn(-c4ccccc4)c3s2)s1	3	40*	3	-6	35*	>40
Cc1ccc(NC(=O)C2CCN(c3ncccn3)CC2)cc1C	.	1	.	.	.	.
CCOC(=O)c1c(-c2ccc(F)cc2)csc1NC(=O)CN1C(=O)NC2(CCCCC2C)C1=O (centres undefined)	-4	21*	0	2	10	.
C[C@H]1CC2C([C@@H](O)C[C@@]3(C)C2CC[C@]3(O)C(=O)CO)[C@@]2(C)C=CC(=O)C=C12 (some centres undefined)	.	2	.	.	.	.
Cn1nc(C(=O)OCC(=O)Nc2cc(Cl)ccc2C#N)c2ccccc2c1=O	.	3	-1	2	.	.
O=c1c2c(c1=O)N(CCP(=O)(O)O)CCCN2	.	2	.	.	.	.
C=CCn1c(=NC(=O)c2cccs2)sc2cccc(OC)c21	4	-4	2	1	.	.
O=C(N1CCC(Cc2ccccc2)CC1)n1ncc(C(O)(c2ccccc2)c2ccccc2)n1	.	-1	.	.	.	.
CCC(C)(C(=O)NC1CCCC1)N(Cc1cccs1)C(=O)Cc1cccs1 (centres undefined)	0	0	-1	-1	.	.
CCOC(=O)CSc1nc(N)c(C#N)c(-c2ccc(OCC)cc2)c1C#N	5	56*	2	-4	29*	.
COc1cc(/C=C(\CC(=O)O)c2nc3ccccc3s2)ccc1OCC(=O)Nc1ccccc1F	.	-4	-2	-2	.	.
CCCNC(=O)c1nn2c(C(F)(F)F)cc(-c3ccccc3)nc2c1Br	-4	28*	3	0	21*	.
O=[N+]([O-])c1cccc(-c2nc(-c3cccs3)c(-c3cccs3)[nH]2)c1	-1	29*	15	3	25*	.
Clc1ccc(-c2cn(-c3nc4ccccc4s3)nn2)cc1	.	19*	4	-4	7	.
Cc1n[nH]c(=S)n(NC(=O)CC(=O)Nn2c(=S)[nH]nc(C)c2=O)c1=O	-3	16*	0	-6	5	.
CC(C)(C)C(=O)Nc1ccc2oc(-c3cc(F)c(F)cc3Cl)nc2c1	-1	22*	0	2	14	.
O=C(NCc1ccco1)c1ccc(Cn2c(=O)c3ccccc3n(Cc3cccc(F)c3)c2=O)cc1	4	53*	-3	13	37*	i
O=C(Nc1nc(-c2ccc(Cl)cc2Cl)cs1)c1ccc(OCC2CCCO2)cc1 (centres undefined)	2	-1	-1	0	.	.
CCn1c2ccccc2c2cc(C=Nn3c(-c4ccccc4C)n[nH]c3=S)ccc21	.	8	.	.	.	.
O=C(CCn1nnc2ccccc21)Nc1nnc(-c2ccccc2F)s1	3	28*	3	7	17	.
CCn1c2ccccc2c2cc(NC(=O)CSc3nnc(-c4cccc(Cl)c4)o3)ccc21	0	32*	0	2	11	.
Cc1ccc(-n2c(SC/C=C/c3ccccc3)nnc2-c2ccco2)cc1	.	1	.	.	.	.
CCOC(=O)c1sc(NC(=O)CN2C(=O)NC3(CCC(C)CC3)C2=O)c(C(=O)OCC)c1C (centres undefined)	.	36*	-1	1	20*	.
CCOC(=O)c1cc2c(ccc3ccccc32)oc1=O	-2	-4	1	8	.	.
SMILES	TPT1 inhibitor	NR1D1 modulator	HNF4A DNA FP	CSN deneddyl inh	Rev-erbA confirm	RORg counter
COc1ccc2noc3c2c1C(=O)c1ccccc1-3	-32	21*	-105	-79	1	.
COC(=O)[C@]1(Cc2ccccc2)N[C@H](c2ccc(-c3cc(C(C)=O)cs3)cc2)[C@@H]2C(=O)N(C)C(=O)[C@@H]21	-1	23*	-2	-1	12	.
CCCCNC(=O)C1CCCN1C(=O)Nc1cccc(C)c1 (centres undefined)	.	5	.	.	.	.
Cc1ccc(NC(=S)/N=C(\N)Nc2nc(C)c3cc(C)c(C)cc3n2)cc1C	-5	27*	4	2	-1	.
COC(=O)c1sc(C(F)(F)F)c(-c2ccccc2)c1S(=O)(=O)N1CCOCC1	.	16	0	0	.	.
CCOc1ccc(/C(CC)=N/NC(=O)C2(C)CC2(Br)Br)cc1 (centres undefined)	-3	31*	1	4	46*	>40
COc1cccc(COC(=O)c2cc(S(=O)(=O)N3CCCCC3)ccc2N2CCOCC2)c1OC	2	20*	0	5	0	.
Cc1ccc(CNc2nc3ccccc3n3nnnc23)cc1	-17	115*	-9	-5	71*	>40
O=C(CSc1ncnc2c1oc1ccccc12)Nc1nc2ccccc2s1	-1	5	-2	3	.	.
CC(C)c1ccc(-c2c(C#N)c(N)nc(SCC(=O)N3CCCCC3)c2C#N)cc1	-2	83*	2	-2	69*	>40
COc1ccc2c(c1)oc(=O)c1c3ccccc3[nH]c21	.	75*	-6	8	62*	>40
CC(=O)Nc1cccc(-c2nnc(-c3ccc(C)cc3)o2)c1	.	24*	0	3	-3	.
CC(C)c1ccc(S(=O)(=O)c2nnn3c2nc(N2CCCCC2)c2ccccc23)cc1	-3	30*	-3	-16	29*	.
COC(=O)[C@]12C[C@H](CC(=O)N3CCC(c4ccccc4)CC3)C(=O)N(Cc3ccc(Cl)cc3Cl)C1=C[C@H](COCc1ccccc1)O[C@@H]2C	.	-2	.	.	.	.
COc1cc2c3nnc(-c4ccc(F)cc4)c-3cn(Cc3ccc(F)cc3)c2cc1OC	11	35*	6	27	27*	.
COc1ccc(NC(=O)c2sc(NC(=O)C3CC3)nc2C)cc1	0	1	-1	3	.	.
CCOc1cccc(/C=C(/C#N)c2nc3ccccc3[nH]2)c1OCC(=O)O	-2	-6	-1	1	.	.
CCN(CC(=O)Nc1ccccc1C(F)(F)F)C(=O)CCc1nc2sc3c(c2c(=O)[nH]1)CCCC3	8	20*	1	13	0	.
CC(=O)OCC(=O)[C@@]1(O)CCC2C3CCC4=CC(=O)C=C[C@]4(C)[C@@]3(Cl)[C@@H](Cl)C[C@@]21C (some centres undefined)	.	-3	.	.	.	.
CCN(c1cccc(C)c1)S(=O)(=O)c1cc2c3c(c1)CCC(=O)N3CCC2	-4	53*	1	1	62*	>40
O=C[C@H](O)[C@@H](O)[C@H](O)[C@H](O)CO	.	3	.	.	.	.
